Laboratory results taken from ChEMBL document CHEMBL3400028, “Evaluation of Aconitum diterpenoid alkaloids as antiproliferative agents” (2015).

Assays:
Assay type in all cases: functional
[1] = system: A549; test: Antiproliferative activity against human A549 cells by sulforhodamine B assay
Outline: (§1)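 Cells in RPMI 1640 (25 mM HEPES, 2 mM L-glutamine, 10% heat-inactivated FBS, antibiotics) at 37 °C, 5% CO2. Seeded at 3–5 × 10³/well with graded concentrations, paclitaxel as assay control, for 72 h. TCA-fixed, stained with 0.04% SRB, dye dissolved in 10 mM Tris, A515 read. GI50 is the concentration halving absorbance versus untreated cells; three or more experiments.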

[2] = system: DU-145; test: Antiproliferative activity against human DU145 cells by sulforhodamine B assay; outline: as §1
[3] = Antiproliferative activity against multidrug-resistant P-gp expressing human KBVIN cells by sulforhodamine B assay
Outline: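 Vincristine-resistant KB subline kept in 100 nM vincristine, then grown 7–10 days without it before testing. RPMI 1640 with 10% FBS, 37 °C, 5% CO2. 3–5 × 10³ cells/well exposed 72 h to a concentration series, paclitaxel as assay control. SRB staining after TCA fixation, A515 read. GI50 is the 50% absorbance reduction versus untreated cells; three or more experiments.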

[4] = Selectivity ratio of GI50 for human KB cells to GI50 for multidrug-resistant P-gp expressing human KBVIN cells
Outline: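 Ratio of GI50 in parental KB to GI50 in P-gp-overexpressing KB-VIN. […] KB-VIN cells were grown 7–10 days without vincristine before the assay.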

[5] = system: KB; test: Antiproliferative activity against human KB cells by sulforhodamine B assay; outline: as §1

| Structure (SMILES) | GI50 [1] [µM] | GI50 [2] [µM] | GI50 [5] [µM] | GI50 [3] [µM] | RatioGI50 [4] |
| --- | --- | --- | --- | --- | --- |
| C=C1[C@H]2C[C@H]3C4N5C[C@]6(C)CCC[C@]47[C@H]([C@H]2OC(=O)/C=C/c2ccccc2)C3(C[C@]5(O)[C@H]67)[C@@H]1O | 8.4 | 6.5 | 7 | 6.4 | 1.1 |
| C=C1[C@H]2C[C@H]3C4N5C[C@]6(C)CCC[C@]47[C@H]([C@H]2O)C3(C[C@]5(OC(=O)/C=C/c2ccccc2)[C@H]67)[C@@H]1O | > 20 | > 20 | > 20 | > 20 | >20 |
| C=C1[C@H]2C[C@@H]3C4N5C[C@]6(C)CCC[C@@]47[C@@H]6[C@@]5(O)C[C@]3([C@@H]1OC(C)=O)[C@H]7[C@H]2O | > 20 | > 20 | > 20 | > 20 |  |
| C=C1[C@H]2C[C@@H]3C4N5C[C@]6(C)CCC[C@@]47[C@@H]6[C@@]5(O)C[C@]3([C@@H]1OC(C)=O)[C@H]7[C@H]2OC(C)=O | > 20 | > 20 | > 20 | > 20 |  |
| C=C1[C@H]2C[C@@H]3C4N(C(C)=O)C[C@]5(C)CCC[C@@]46[C@@H]5C(=O)C[C@]3([C@@H]1OC(C)=O)[C@H]6[C@H]2OC(C)=O (some centres not stated) | > 20 | > 20 | > 20 | > 20 |  |
| C=C1[C@H]2C[C@@H]3C4N5C[C@]6(C)CCC[C@@]47[C@@H]6[C@@]5(O)C[C@]3([C@@H]1OC(=O)c1ccccc1)[C@H]7[C@H]2OC(=O)c1ccccc1 | 8.8 | 7.6 | 5.2 | 6.3 | 0.82 |
| C=C1[C@H]2C[C@@H]3C4N5C[C@]6(C)CCC[C@@]47[C@@H]6[C@@]5(O)C[C@]3([C@@H]1O)[C@H]7[C@H]2OC(=O)c1ccc([N+](=O)[O-])cc1 | 5.8 | 7.2 | 6.4 | 6.4 | 1 |
| C=C1[C@H]2C[C@@H]3C4N5C[C@]6(C)CCC[C@@]47[C@@H]6[C@@]5(OC(=O)c4ccc([N+](=O)[O-])cc4)C[C@]3([C@@H]1OC(=O)c1ccc([N+](=O)[O-])cc1)[C@H]7[C@H]2OC(=O)c1ccc([N+](=O)[O-])cc1 | > 20 | > 20 | > 20 | > 20 | >20 |
| C=C1[C@H]2C[C@@H]3C4N5C[C@]6(C)CCC[C@@]47[C@@H]6[C@@]5(O)C[C@]3([C@@H]1OC(=O)c1cccc([N+](=O)[O-])c1)[C@H]7[C@H]2OC(=O)c1cccc([N+](=O)[O-])c1 | 5 | 5.2 | 5.6 | 5.6 | 0.99 |
| C=C1[C@H]2C[C@@H]3C4N5C[C@]6(C)CCC[C@@]47[C@@H]6[C@@]5(O)C[C@]3([C@@H]1O)[C@H]7[C@H]2OC(=O)c1cccc(C(F)(F)F)c1 | 6.8 | 7.7 | 8.9 | 6.2 | 1.5 |
| C=C1[C@H]2C[C@@H]3C4N5C[C@]6(C)CCC[C@@]47[C@@H]6[C@@]5(OC(=O)c4cccc(C(F)(F)F)c4)C[C@]3([C@@H]1O)[C@H]7[C@H]2OC(=O)c1cccc(C(F)(F)F)c1 | > 20 | > 20 | > 20 | > 20 | >20 |
| C=C1[C@H]2C[C@@H]3C4N5C[C@]6(C)CCC[C@@]47[C@@H]6[C@@]5(O)C[C@]3([C@@H]1O)[C@H]7[C@H]2OC(=O)c1ccc(C(F)(F)F)cc1 | 10 | 10 | 10 | 10 | 10 |
| C=C1[C@H]2C[C@@H]3C4N5C[C@]6(C)CCC[C@@]47[C@@H]6[C@@]5(O)C[C@]3([C@@H]1OC(=O)/C=C/c1ccccc1)[C@H]7[C@H]2O | > 20 | > 20 | > 20 | > 20 | >20 |
| C=C1[C@H]2C[C@@H]3C4N(C(=O)/C=C/c5ccccc5)C[C@]5(C)CCC[C@@]46[C@@H]5C(=O)C[C@]3([C@@H]1O)[C@H]6[C@H]2O (some centres not stated) | > 20 | > 20 | > 20 | > 20 | >20 |
| C=C1[C@H]2C[C@@H]3C4N5C[C@]6(C)CCC[C@@]47[C@@H]6[C@@]5(O)C[C@]3([C@@H]1O)[C@H]7[C@H]2OC(=O)C(C)(C)C | > 20 | > 20 | > 20 | > 20 | >20 |
| C=C1[C@H]2C[C@@H]3C4N5C[C@]6(C)CCC[C@@]47[C@@H]6[C@@]5(O)C[C@]3([C@@H]1O)[C@H]7[C@H]2OC(=O)c1cccnc1 | > 20 | > 20 | > 20 | > 20 | >20 |
| C=C1[C@H]2C[C@H]3C4N5C[C@]6(C)CCC[C@]47[C@H]([C@H]2OC(=O)c2ccc(OC)c(OC)c2)C3(C[C@]5(O)[C@H]67)[C@@H]1O | 10 | 10 | 10 | 10 | 10 |

Further lines, with some results ahead:

| GI50 [1] [µM] | GI50 [2] [µM] | GI50 [5] [µM] | Structure (SMILES) | GI50 [3] [µM] | RatioGI50 [4] |
| --- | --- | --- | --- | --- | --- |
| 10 | 10 | 10 | C=C1[C@H]2C[C@H]3C4N5C[C@]6(C)CCC[C@]47[C@H]([C@H]2OC(=O)c2ccccc2)C3(C[C@]5(OC(=O)c2ccccc2)[C@H]67)[C@@H]1O | 10 | 10 |
| 10 | 10 | 10 | C=C1[C@H]2C[C@H]3C4N5C[C@]6(C)CCC[C@]47[C@H]([C@H]2OC(=O)c2ccc(OC)cc2)C3(C[C@]5(O)[C@H]67)[C@@H]1O | 10 | 10 |
| > 20 | > 20 | > 20 | C=C1[C@H]2C[C@H]3C4N5C[C@]6(C)CCC[C@]47[C@H]([C@H]2O)C3(C[C@]5(OC(=O)c2ccccc2)[C@H]67)[C@@H]1O | > 20 | >20 |
| > 20 | > 20 | > 20 | C=C1[C@H]2C[C@H]3C4N5C[C@]6(C)CCC[C@]47[C@H]([C@H]2O)C3(C[C@]5(OC(=O)c2ccc(OC)cc2)[C@H]67)[C@@H]1O | > 20 | >20 |
| > 20 | > 20 | > 20 | C=C1[C@H]2C[C@@H]3C4N5C[C@]6(C)CCC[C@@]47[C@@H]6[C@@]5(OC(=O)c4ccc(OC)cc4)C[C@]3([C@@H]1O)[C@H]7[C@H]2OC(=O)c1ccc(OC)cc1 | > 20 | >20 |
| > 20 | > 20 | > 20 | C=C1[C@H]2C[C@@H]3C4N5C[C@]6(C)CCC[C@@]47[C@@H]6[C@@]5(OC(=O)c4ccc(OC)cc4)C[C@]3([C@@H]1OC(=O)c1ccc(OC)cc1)[C@H]7[C@H]2O | > 20 | >20 |
| > 20 | > 20 | > 20 | C=C1[C@H]2C[C@@H]3C4N5C[C@]6(C)CCC[C@@]47[C@@H]6[C@@]5(O)C[C@]3([C@@H]1OC(=O)c1ccc(OC)c(OC)c1)[C@H]7[C@H]2O | > 20 | >20 |
| 10 | 10 | 10 | C=C1[C@H]2C[C@@H]3C4N5C[C@]6(C)CCC[C@@]47[C@@H]6[C@@]5(OC(=O)c4ccc(OC)c(OC)c4)C[C@]3([C@@H]1O)[C@H]7[C@H]2OC(=O)c1ccc(OC)c(OC)c1 | 10 | 10 |
| 10 | 10 | 10 | C=C1[C@H]2C[C@@H]3C4N5C[C@]6(C)CCC[C@@]47[C@@H]6[C@@]5(OC(=O)c4ccc(OC)c(OC)c4)C[C@]3([C@@H]1OC(=O)c1ccc(OC)c(OC)c1)[C@H]7[C@H]2O | 10 | 10 |
| > 20 | > 20 | > 20 | C=C1[C@H]2C[C@@H]3C4N5C[C@]6(C)CCC[C@@]47[C@@H]6[C@@]5(OC(=O)c4ccc([N+](=O)[O-])cc4)C[C@]3([C@@H]1O)[C@H]7[C@H]2O | > 20 | >20 |
| > 20 | > 20 | > 20 | C=C1[C@H]2C[C@@H]3C4N5C[C@]6(C)CCC[C@@]47[C@@H]6[C@@]5(O)C[C@]3([C@@H]1OC(=O)c1ccc([N+](=O)[O-])cc1)[C@H]7[C@H]2O | > 20 | >20 |
| > 20 | > 20 | > 20 | C=C1[C@H]2C[C@@H]3C4N5C[C@]6(C)CCC[C@@]47[C@@H]6[C@@]5(OC(=O)c4ccc([N+](=O)[O-])cc4)C[C@]3([C@@H]1OC(=O)c1ccc([N+](=O)[O-])cc1)[C@H]7[C@H]2O | > 20 | >20 |
